# The entries come from a sample that favours hits as a whole.
# HCT116 bCat-KO – beta-catenin-lacking colon tumor cell growth suppression | HCT116 beta-catenin knockout viability, CellTiter-Glo, 60 h; stronger effect = lower value | viability, % at 10 µM | hit rate 1.5% among 140,000 | AID 818;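 active = viability at or under a set limit, the compound median less 4 SD, cut at about 6% in these data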;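 note: 0% = Hyamine 1622 control at 20 µM and 100% = untreated cell control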
# HUVEC prolif 384 – inhibitors of human endothelial cell proliferation; HUVEC proliferation, CellTiter-Glo luminescence, 72 h; stronger effect = lower value; hit rate 1.1% among 86,000; viability, % at 10 µM (by protocol);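 active = viability at or below 30%; inactive = viability above 30%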;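 note: 100% = median luminescence of DMSO-only cell control wells on each plate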
# H69AR inhibit – blocks growth of human H69AR lung tumor cells; H69AR lung tumor viability, ATP luminescence, 72 h; stronger effect = lower value; viability, % at 10 µM; hit rate 6% among 85,000;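 active = viability at or below 40%; inactive = viability above 40%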;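 note: multidrug resistant small cell line overexpressing MRP-1 efflux transporter; 100% = mean luminescence of untreated control wells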
# Lung fibro prol – blocks proliferation of human lung fibroblasts; viability, % at 10 µM; LL 47 human lung fibroblast viability, ATP luminescence; stronger effect = lower value; hit rate 1.1% among 85,000; AID 719;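 active = viability at or below 50% in the single dose screen; inactive = viability above 50%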;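 note: compound exposure lasted 72 h before the ATP readout; 100% = median luminescence of untreated cell-only wells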
#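 Test system: LL 47 human lung fibroblasts / Quantity: 1,150 cells in each well / Medium: IMEM growth medium with 15% fetal bovine serum / Incubation: 72 h compound exposure at 37 °C after overnight plating / Detection: CellTiter-Glo luminescence measuring cellular ATP / Read-out: % viability versus median cells-only luminescence / Benchmarks: cell-only wells, no compound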
# PTEN del growth – growth suppressors of cells with PTEN tumor suppressor deletion | HCT116 PTEN-null viability, CellTiter-Glo, 60 h; stronger effect = lower value | hit rate 1.2% among 140,000 | viability, % at 10 µM | AID 827;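 active = viability at or below a set limit, 4 SD under the median of all tested compounds, cut at about 3.7% in these data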;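 note: PTEN knockout HCT116 line with beta catenin targeted HCT116 as companion control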
# An asterisk follows results filed as active; x = no result given.
SMILES,HCT116 bCat-KO,HUVEC prolif 384,H69AR inhibit,Lung fibro prol,PTEN del growth
CC(C)NS(=O)(=O)c1ccc(NC(=O)NC2CCCCC2)cc1,91.4,x,x,x,96.8
CCCCNCc1cc(Br)c(OCc2cccs2)c(OC)c1,1.4*,x,x,x,1.3*
c1ccc(CCn2c3ccccc3c3nnc(SCc4ccc5nonc5c4)nc32)cc1,65.2,74.7,86.7,79.5,60.0
CN(C)S(=O)(=O)c1ccc(N2CCCC2)c(C(=O)Nc2nc(-c3cc(F)ccc3F)cs2)c1,77.3,x,x,x,51.0
CCC(C)n1c(SCC(=O)Nc2cc(C)on2)nc2ccccc2c1=O (stereo unspecified),59.7,79.8,26.2*,96.7,60.7
COc1cc(/C=N/Nc2snc(SC)c2C#N)cc(OC)c1OC,13.5,60.0,24.5*,71.3,14.9
COC(=O)c1ccc(COC(=O)CCc2nc(-c3ccccc3)c(-c3ccccc3)o2)cc1,74.8,94.6,82.6,98.0,77.6
Cc1ccc2cccc(NC(=S)NC(=O)c3c(Br)cnn3C)c2n1,59.1,61.7,26.1*,81.8,57.4
Cc1[nH]c2ccccc2c1SCCN,x,96.0,34.6*,94.0,x
O=S1(=O)C=C(Sc2nc3ccccc3s2)c2ccccc21,1.9*,12.4*,102.7,3.1*,1.2*
CCOP(=O)(c1ccccc1)C(O)c1ccc(Br)cc1 (stereo unspecified),91.2,x,x,x,84.4
COc1ccccc1NS(=O)(=O)c1cc(NC(=O)Nc2cccc(C)c2)ccc1N1CCCCC1,68.2,x,x,x,56.7
COC(=O)c1c(C)n(-c2ccc(OC)cc2)c2ccc(O)cc12,91.0,17.8*,18.5*,78.9,42.5
CC1CCCCN1Cc1c(O)ccc2c(=O)c(-c3nc4ccccc4s3)c(N)oc12 (stereo unspecified),28.2,x,x,x,33.0
O=S1(=O)N=C(Oc2cccc3ccccc23)c2ccccc21,89.1,79.8,25.4*,108.3,95.3
O=C(NC(=S)NCCOCc1ccc(Cl)cc1)c1cccnc1,79.1,x,x,x,90.2
COc1ccc(-n2nnc3c(SCC(=O)N4CCCc5ccccc54)ncnc32)cc1,x,85.3,62.1,96.7,x
Cn1c(-c2ccccc2)c[n+]2c1-c1ccccc1C2,17.2,x,x,x,24.8
CCc1nc(N2CCN(C(=O)c3ccco3)CC2)c2oc3ccccc3c2n1,42.2,76.3,22.2*,94.4,31.2
COc1ccc(NC(=O)Cc2coc3ccc4ccccc4c23)cc1S(=O)(=O)N1CCOCC1,79.6,x,x,x,66.3
O=C(CSc1nc2c(c(=O)n1-c1ccc(Br)cc1)SCC2)Nc1nccs1,85.7,64.8,36.4*,85.6,88.0
COC(=O)c1ccc2c(=O)n(CCN3CCOCC3)c(SCC(=O)NC3CCCCC3)nc2c1,x,108.5,90.2,106.9,x
COc1ccc(N2CCN(S(=O)(=O)c3cccc(C(F)(F)F)c3)CC2)cc1,100.3,105.5,99.8,97.8,99.2
O=C(/C=C/c1ccccc1F)c1cccc([N+](=O)[O-])c1,3.2*,x,x,x,2.6*
Clc1ccc(COc2ccccn2)cc1Cl,99.0,79.4,91.0,90.6,93.2
SMILES,HCT116 bCat-KO,HUVEC prolif 384,H69AR inhibit,Lung fibro prol,PTEN del growth
O=C1c2cc([N+](=O)[O-])cc3cc([N+](=O)[O-])cc(c23)C(=O)N1c1ccccn1,15.5,x,x,x,5.7
O=C(CSc1ccccc1)Nc1ccc(-c2nc3ccccc3[nH]2)cc1,79.7,x,x,x,71.2
CCOc1ccc(CNc2ccc(N3CCCC3)cc2)cc1,4.5*,90.4,1.8*,83.7,6.0
O=C(Nc1ccc(-c2nc3ccccc3[nH]2)cc1)c1ccc2c(c1)OCO2,2.6*,x,x,x,2.5*
CCOc1ccc2nc(C)cc(Nc3ccc4c(c3)OCCO4)c2c1,0.7*,x,x,x,0.8*
CCOC(=O)/C(=C\c1ccc([N+](=O)[O-])o1)NC(=O)c1ccccc1,49.2,69.3,80.8,85.5,46.2
CN(C)CCCNC(=O)c1ccc(-c2nc(-c3ccc(Cl)cc3)cs2)cc1,1.3*,x,x,x,1.5*
CCCn1c(NC(=O)c2ccc(C)cc2)nc2ccccc21,25.8,87.1,52.4,66.5,36.9
O=c1c(/C=C(\O)c2ccccc2)nc2ccccc2n1-c1ccccc1,84.8,111.6,38.8*,103.5,77.3
CCC(=O)Nc1ccc(/C(C)=N/NC(=O)c2c(Br)c(C)nn2C)cc1,67.3,x,x,x,66.0
Cc1ccc2c(c1)c1c3n2CCCNC3CCC1 (stereo unspecified),74.3,x,x,x,74.8
O=C(NCc1ccco1)c1ccc(Cn2c(=O)c3ccccc3n(Cc3ccc(Cl)cc3)c2=O)cc1,69.1,70.0,22.7*,69.5,47.3
CCOC(=O)N1CCN(C(=O)c2ccc(C)c(S(=O)(=O)Nc3ccccc3)c2)CC1,82.1,92.9,35.8*,89.0,72.0
COc1ccc(S(=O)(=O)Nc2ccccc2C(F)(F)F)cc1,102.9,93.4,89.1,102.1,93.2
O=C(NCc1ccco1)/C(=C\c1cccnc1)NC(=O)c1ccccc1F,100.7,x,x,x,103.8
Cc1c(C=O)c(=O)n(-c2ccccc2)n1-c1ccccc1,89.7,x,x,x,105.3
CCCCNC(=O)COc1ccccc1C(=O)c1cc(C#N)c(=O)n(CCOC)c1,104.1,x,x,x,96.1
CCC(C)c1ccc(NC(=S)NC2CCN(Cc3ccccc3)CC2)cc1 (stereo unspecified),1.9*,x,x,x,1.1*
COc1cccc(/C=N/NC(=O)c2c(-c3ccccc3)noc2C)c1O,5.8*,x,x,x,6.8
Cn1c(-c2cccc3ccccc23)n[nH]c1=S,96.3,x,x,x,96.3
Cc1nnc(Sc2nc(Sc3nnc(C)s3)nc(N3CCN(C)CC3)n2)s1,x,69.3,0.6*,6.1*,x
Cc1cc(NC(=O)c2cc(-c3ccncc3)nc3c(C)cccc23)no1,9.1,32.8,23.5*,50.2,15.9
O=C(CS(=O)(=O)Cc1ccccc1)Nc1ccc(S(=O)(=O)N2CCOCC2)cc1,92.8,x,x,x,104.8
O=C(Nc1cccc(C(F)(F)F)c1)c1ccc2nc(-c3ccco3)c(-c3ccco3)nc2c1,102.0,58.9,31.8*,112.7,97.6
CCOC(=O)c1nc(S(C)(=O)=O)ncc1Cl,20.2,77.8,1.6*,65.4,24.0
CCCCN=c1sc(C(=O)OC)cc(=O)n1CCCC,82.7,x,x,x,72.2
CC[N+](C)(CC)CC(O)COCC1COc2ccccc2O1 (stereo unspecified),92.8,x,x,x,89.3
